Legend:
[1] = system: MV4-11; assay: Induction of apoptosis in human MV4-11 cells assessed as necrotic cell at 0.5 uM after 12 hrs by Annexin V-FITC/propidium iodide staining-based flow cytometric analysis (reference value: 0.17 %); type: functional
[2] = system: HL-60; assay: Antiproliferative activity against human HL60 cells assessed as reduction in cell viability incubated for 72 hrs by CCK-8 assay; type: functional, cell-based; conditions: HL-60, 72 h
Method in brief: (§1)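 Cells grown in IMDM with 10% FBS and 1% penicillin–streptomycin at 37 °C in a CO₂ incubator and harvested in log phase. Seeded at 10,000 cells per well in 100 μL medium, cultured 12 h, then given compounds at a range of concentrations for 72 h. CCK-8 added for 1–4 h, absorbance read at 450 nm. IC₅₀ calculated from the dose-response data.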

[3] = system: MV4-11; assay: Cell cycle arrest in human MV4-11 cells assessed as accumulation at G1 phase after 12 hrs by propidium iodide staining based flow cytometric analysis; type: functional
[4] = system: MV4-11; assay: Induction of apoptosis in human MV4-11 cells assessed as late apoptotic cell at 0.5 uM after 12 hrs by Annexin V-FITC/propidium iodide staining-based flow cytometric analysis (reference value: 1.28 %); type: functional
[5] = system: MV4-11; assay: Induction of apoptosis in human MV4-11 cells assessed as live cell at 0.5 uM after 12 hrs by Annexin V-FITC/propidium iodide staining-based flow cytometric analysis (reference value: 97.99 %); type: functional
[6] = system: MV4-11; assay: Induction of apoptosis in human MV4-11 cells assessed as early apoptotic cell at 0.5 uM after 12 hrs by Annexin V-FITC/propidium iodide staining-based flow cytometric analysis (reference value: 0.56 %); type: functional
[7] = system: MV4-11; assay: Induction of apoptosis in human MV4-11 cells assessed as necrotic cell at 5 uM after 12 hrs by Annexin V-FITC/propidium iodide staining-based flow cytometric analysis (reference value: 0.17 %); type: functional
[8] = system: MV4-11; assay: Induction of apoptosis in human MV4-11 cells assessed as late apoptotic cell at 5 uM after 12 hrs by Annexin V-FITC/propidium iodide staining-based flow cytometric analysis (reference value: 1.28 %); type: functional
[9] = system: MV4-11; assay: Induction of apoptosis in human MV4-11 cells assessed as live cell at 5 uM after 12 hrs by Annexin V-FITC/propidium iodide staining-based flow cytometric analysis (reference value: 97.99 %); type: functional
[10] = system: MV4-11; assay: Induction of apoptosis in human MV4-11 cells assessed as early apoptotic cell at 5 uM after 12 hrs by Annexin V-FITC/propidium iodide staining-based flow cytometric analysis (reference value: 0.56 %); type: functional
[11] = system: MV4-11; assay: Cell cycle arrest in human MV4-11 cells assessed as accumulation at G0/G1 phase at 0.5 uM after 12 hrs by propidium iodide staining based flow cytometric analysis (reference value: 43.91%); type: functional
[12] = system: MV4-11; assay: Cell cycle arrest in human MV4-11 cells assessed as accumulation at G2/M phase at 0.5 uM after 12 hrs by propidium iodide staining based flow cytometric analysis (reference value: 18.19%); type: functional
[13] = system: MV4-11; assay: Cell cycle arrest in human MV4-11 cells assessed as accumulation at S phase at 0.5 uM after 12 hrs by propidium iodide staining based flow cytometric analysis (reference value: 38.62%); type: functional
[14] = system: MV4-11; assay: Cell cycle arrest in human MV4-11 cells assessed as accumulation at G0/G1 phase at 5 uM after 12 hrs by propidium iodide staining based flow cytometric analysis (reference value: 43.91%); type: functional
[15] = system: MV4-11; assay: Cell cycle arrest in human MV4-11 cells assessed as accumulation at G2/M phase at 5 uM after 12 hrs by propidium iodide staining based flow cytometric analysis (reference value: 18.19%); type: functional
[16] = system: MV4-11; assay: Cell cycle arrest in human MV4-11 cells assessed as accumulation at S phase at 5 uM after 12 hrs by propidium iodide staining based flow cytometric analysis (reference value: 38.62%); type: functional
[17] = target: T1, Bromodomain-containing protein 4 (Homo sapiens, UniProt O60885); assay: Displacement of APC-labeled biotinylated-avidin from […]-chelated recombinant human N-terminal GST-tagged BRD4 bromodomain 1 expressed in Escherichia coli preincubated for 15 mins followed by APC-labeled biotinylated-avidin addition and measured after 1 hr under dark condition by TR-FRET assay
[18] = system: MV4-11; assay: Antiproliferative activity against human MV4-11 cells assessed as reduction in cell viability incubated for 72 hrs by CCK-8 assay; type: functional, cell-based; conditions: MV4-11, 72 h; method in brief: as §1
[19] = system: MV4-11; assay: Induction of apoptosis in human MV4-11 cells after 12 hrs by Annexin V-FITC/propidium iodide staining-based flow cytometric analysis; type: functional, cell-based
[20] = target: T1, Bromodomain-containing protein 4; assay: Inhibition of BRD4 in human MV4-11 cells assessed as reduction in c-Myc expression level after 4 hrs by Western blot analysis; type: cell-based
Method in brief: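 Log-phase MV-4-11 cells (IMDM, 10% FBS, 1% penicillin–streptomycin, 37 °C) were treated with compound for 4 h, then lysed at 4 °C and protein quantified. Lysates were run on SDS-PAGE (10% separating, 4% stacking gel) and transferred to PVDF. Membranes were blocked 2 h in 5% non-fat milk/TBST at room temperature, probed for c-Myc, and band intensity quantified from three independent experiments.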

Row | Compound | IC50 [2] [µM] | IC50 [17] [nM] | IC50 [18] [nM] | other results
1 | Cc1sc2c(c1C)C(c1ccc(Cl)cc1)=N[C@@H](CC(=O)OC(C)(C)C)c1nnc(C)n1-2 | 3.46 | – | – | Activity [1]: 0.06%; Activity [3]: Dose-dependent effect; Activity [4]: 9.14%; Activity [5]: 85.57%; Activity [6]: 5.23%; Activity [7]: 0.24%; Activity [8]: 59.31%; Activity [9]: 9.58%; Activity [10]: 30.87%; Activity [11]: 57.35%; Activity [12]: 14.56%; Activity [13]: 28.09%; Activity [14]: 83.64%; Activity [15]: 13.01%; Activity [16]: 3.35%
2 | CCOC(=O)CC1OC(c2ccc(Cl)cc2)c2cc(OC)ccc2-c2c1sc(=O)n2C (configuration not stated) | 5.44 | 480 | 920 | –
3 | CCNC(=O)CC1N=C(c2ccc(Cl)cc2)c2cc(OC)ccc2-c2c1sc(=O)n2C (configuration not stated) | 12.8 | 740 | 1780 | –
4 | COc1ccc2c(c1)C(c1ccc(Cl)cc1)=NC(CC(=O)N1CCCCC1)c1sc(=O)n(C)c1-2 (configuration not stated) | 8.69 | 430 | 910 | –
5 | CCNC(=O)C[C@@H]1N=C(c2ccc(Cl)cc2)c2cc(OC)ccc2-n2c(C)nnc21 [MOLIBRESIB] | – | – | 1230 | –
6 | COc1ccc2c(c1)C(c1ccc(Cl)cc1)=NC(CC(=O)Nc1ccc(F)cc1)c1sc(=O)n(C)c1-2 (configuration not stated) | 12.4 | 680 | 1440 | –
7 | COc1ccc2c(c1)C(c1ccc(Cl)cc1)=NC(CC(=O)NC1CC1)c1sc(=O)n(C)c1-2 (configuration not stated) | 4.56 | 140 | 510 | –
8 | COc1ccc2c(c1)C(c1ccc(Cl)cc1)=NC(CC(=O)O)c1sc(=O)n(C)c1-2 (configuration not stated) | – | 870 | 2860 | –
9 | COc1ccc2c(c1)C(c1ccc(Cl)cc1)=NC(CC(=O)NC1CCCC1)c1sc(=O)n(C)c1-2 (configuration not stated) | 5.52 | 110 | 420 | Activity [1]: 0.35%; Activity [3]: Dose-dependent effect; Activity [19]: Dose-dependent effect; Activity [4]: 5.93%; Activity [5]: 87.61%; Activity [6]: 6.1%; Activity [7]: 0.42%; Activity [8]: 42.85%; Activity [9]: 26.76%; Activity [10]: 29.97%; Activity [11]: 50.67%; Activity [12]: 17.93%; Activity [13]: 31.2%; Activity [14]: 70.68%; Activity [15]: 14.11%; Activity [16]: 15.23%; inhibition [20]: Dose-dependent effect
10 | COc1ccc2c(c1)C(c1ccc(Cl)cc1)=NC(CC(=O)Nc1ccc(O)cc1)c1sc(=O)n(C)c1-2 (configuration not stated) | 9.05 | 510 | 1060 | –
11 | CCCCNC(=O)CC1N=C(c2ccc(Cl)cc2)c2cc(OC)ccc2-c2c1sc(=O)n2C (configuration not stated) | – | 1020 | 3480 | –
12 | CCOC(=O)CC1N=C(c2ccc(Cl)cc2)c2cc(OC)ccc2-c2c1sc(=O)n2C (configuration not stated) | 6.21 | 420 | 880 | –
13 | COc1ccc2c(c1)C(c1ccc(Cl)cc1)=NC(CC(=O)N1CCCC1)c1sc(=O)n(C)c1-2 (configuration not stated) | 10.4 | 540 | 1120 | –
14 | COc1ccc2c(c1)C(c1ccc(Cl)cc1)=NC(CC(=O)NC(C)(C)C)c1sc(=O)n(C)c1-2 (configuration not stated) | 5.41 | 160 | 640 | –
15 | C#CCNC(=O)CC1N=C(c2ccc(Cl)cc2)c2cc(OC)ccc2-c2c1sc(=O)n2C (configuration not stated) | 8.46 | 210 | 700 | –
16 | COc1ccc2c(c1)C(c1ccc(Cl)cc1)=NC(CC(=O)N1CCOCC1)c1sc(=O)n(C)c1-2 (configuration not stated) | 7.62 | 480 | 940 | –
17 | COc1ccc2c(c1)C(c1ccc(Cl)cc1)=NC(CC(=O)Nc1ccccc1)c1sc(=O)n(C)c1-2 (configuration not stated) | 7.74 | 200 | 670 | –

Reference: ChEMBL document CHEMBL4622959, “Design, synthesis and biological evaluation of novel 6-phenyl-1,3a,4,10b-tetrahydro-2H-benzo[c]thiazolo[4,5-e]azepin-2-one derivatives as potential BRD4 inhibitors” (Bioorg Med Chem, 2020)
